In ChEMBL document CHEMBL5113474, “Triazole-substituted phenylboronic acids as tunable lead inhibitors of KPC-2 antibiotic resistance” (Eur J Med Chem, 2022):
Converted amounts (≈) assume the structure as drawn.

How the values were obtained:
Escherichia coli [1] = format: functional, BL21 (DE3); settings: time 16-18 hrs
Bacteria = experiment: Inhibition of bacterial beta-lactamase KPC-2 expressed in Escherichia coli BL21 (DE3) using nitrocefin as substrate at 1 uM by spectrophotometric analysis relative to control
Outline: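 Purified recombinant KPC-2 tested against the chromogenic β-lactam nitrocefin at 1 µM inhibitor. Hydrolysis was followed as the rise in absorbance at 482 nm (ε482 = 17,400 M-1 cm-1). Activity is expressed as percent inhibition relative to an uninhibited control.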

[2] = Inhibition of bacterial beta-lactamase KPC-2 expressed in Escherichia coli BL21 (DE3) using nitrocefin as substrate assessed as inhibition constant by Cheng-Prusoff equation analysis; parameters: species or system Bacteria
Escherichia coli [3] = experiment: microbe, parasite or virus in culture; format: functional; settings: BL21 (DE3), dose 50 µg/ml, time 16-20 hrs
Escherichia coli [4] = experiment: Antibacterial activity against Escherichia coli NCTC10418; format: functional
[5] = Cytotoxicity against HEK293 cells assessed as cell viability at 5 to 50 ug/ml incubated for 24 hrs in presence of cefotaxime by MTT assay relative to control; settings: human, at 5 to 50 µg/mL
Escherichia coli [6] = experiment: microbe, parasite or virus in culture; format: functional; settings: BL21 (DE3), dose 5 µg/ml, time 16-20 hrs
[7] = Cytotoxicity against HEK293 cells assessed as cell viability at 5 to 50 ug/ml incubated for 24 hrs by MTT assay relative to control; settings: human, at 5 to 50 µg/mL
Escherichia coli [8] = experiment: microbe, parasite or virus in culture; format: functional; settings: BL21 (DE3), dose 5 µg/ml, time 16-20 hrs; remark: listed apart in the source
physchem = settings: 0.1 M phosphate buffer, pH 4.3
Escherichia coli [9] = experiment: Potentiation of cefotaxime induced antibacterial activity against Escherichia coli expressing CMY-4/TEM-1 assessed as cefotaxime MIC at 5 ug/ml incubated for 16 to 20 hrs by microdilution method; format: functional; settings: dose 5 µg/ml, time 16-20 hrs
Outline: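 Cefotaxime MIC re-measured with the boronic acid inhibitor held at a fixed 5 μg/mL, lowered from an earlier 50 μg/ml fixed-dose combination; MICs interpreted against CLSI susceptibility categories.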

Escherichia coli [10] = experiment: microbe, parasite or virus in culture; format: functional; settings: BL21 (DE3), dose 50 µg/ml, time 16-20 hrs; remark: listed apart in the source
[11] = Inhibition of class C […]beta-lactamase AmpC (unknown origin); parameters: species or system Bacteria

OB(O)c1cccc(Cn2cc(C3CC3)nn2)c1
inhibition zone (IZ) (Escherichia coli [1]): 30.9 mm
inhibition (Bacteria): 30%
Ki [2]: 515 nM

OB(O)c1cccc(Cn2cc(-c3cccs3)nn2)c1
MIC (Escherichia coli [3]): ≤ 0.06 µg/mL
inhibition zone (IZ) (Escherichia coli [1]): 33.7 mm
inhibition (Bacteria): 85%
MIC (Escherichia coli [4]): > 64 µg/mL
viability at 24 h [5]: > 80%
Ki [2]: 67 nM
MIC (Escherichia coli [6]): ≤ 0.06 µg/mL
viability at 24 h [7]: > 80%
MIC (Escherichia coli [8]): ≤ 0.06 µg/mL

CC(C)(C)c1cn(-c2cccc(B(O)O)c2)nn1
inhibition zone (IZ) (Escherichia coli [1]): 32.7 mm
inhibition (Bacteria): 14%
Ki [2]: 660 nM

[N-]=[N+]=Nc1cccc(B(O)O)c1
inhibition zone (IZ) (Escherichia coli [1]): 31.3 mm
pKa at 100 µM (physchem): 8.27
inhibition (Bacteria): 34%
MIC (Escherichia coli [4]): > 64 µg/mL
Ki [2]: 450 nM
MIC (Escherichia coli [6]): ≤ 0.06 µg/mL
MIC (Escherichia coli [9]): 1 µg/mL
MIC (Escherichia coli [10]): ≤ 0.06 µg/mL
MIC (Escherichia coli [8]): 0.25 µg/mL (≈ 1.53 µM)

COc1ccc(-c2cn(-c3cccc(B(O)O)c3)nn2)cc1
inhibition zone (IZ) (Escherichia coli [1]): 30.1 mm
inhibition (Bacteria): 5.9%

O=C(Nc1cccc(B(O)O)c1)c1cc2ccccc2s1
inhibition zone (IZ) (Escherichia coli [1]): 28.4 mm
inhibition (Bacteria): 8.6%
viability at 24 h [5]: > 80%
viability at 24 h [7]: > 80%

[N-]=[N+]=NCc1cccc(B(O)O)c1
inhibition zone (IZ) (Escherichia coli [1]): 30 mm
inhibition (Bacteria): 30%
MIC (Escherichia coli [4]): > 64 µg/mL
viability at 24 h [5]: > 80%
Ki [2]: 830 nM
MIC (Escherichia coli [6]): ≤ 0.06 µg/mL
viability at 24 h [7]: > 80%
MIC (Escherichia coli [8]): 0.12 µg/mL (≈ 0.678 µM)

OB(O)c1ccc(Cn2cc(-c3ccsc3)nn2)cc1
inhibition zone (IZ) (Escherichia coli [1]): 27.6 mm
inhibition (Bacteria): 53%
viability at 24 h [5]: > 80%
Ki [2]: 219 nM
viability at 24 h [7]: > 80%

COc1ccc(-c2cn(Cc3ccc(B(O)O)cc3)nn2)cc1
inhibition zone (IZ) (Escherichia coli [1]): 22.6 mm
inhibition (Bacteria): 59%
Ki [2]: 227 nM

OB(O)c1cccc(-n2cc(-c3cccs3)nn2)c1
inhibition zone (IZ) (Escherichia coli [1]): 31.8 mm
inhibition (Bacteria): 20%
viability at 24 h [5]: > 80%
Ki [2]: 710 nM
viability at 24 h [7]: > 80%

O=C(O)c1cn(-c2cccc(B(O)O)c2)nn1
inhibition zone (IZ) (Escherichia coli [1]): 32.9 mm
inhibition (Bacteria): 0.3%
viability at 24 h [5]: > 80%
viability at 24 h [7]: > 80%

O=C(Nc1cccc(B(O)O)c1)c1ccccc1
inhibition zone (IZ) (Escherichia coli [1]): 25.2 mm
inhibition (Bacteria): 40%
viability at 24 h [5]: > 80%
viability at 24 h [7]: > 80%

OB(O)c1ccc(Cn2cc(-c3cccnc3)nn2)cc1
inhibition zone (IZ) (Escherichia coli [1]): 23.7 mm
inhibition (Bacteria): 59%

O=[N+]([O-])c1cc(B(O)O)c(F)cc1F
inhibition zone (IZ) (Escherichia coli [1]): 29.3 mm
pKa at 100 µM (physchem): 5.98

O=C(O)c1cn(Cc2cccc(B(O)O)c2)nn1
MIC (Escherichia coli [3]): 2 µg/mL (≈ 8.1 µM)
inhibition zone (IZ) (Escherichia coli [1]): 21.4 mm
inhibition (Bacteria): 10%
MIC (Escherichia coli [4]): > 64 µg/mL
viability at 24 h [5]: > 80%
Ki [2]: 1020 nM
MIC (Escherichia coli [6]): 2 µg/mL (≈ 8.1 µM)
viability at 24 h [7]: > 80%
MIC (Escherichia coli [10]): 0.12 µg/mL (≈ 0.486 µM)
MIC (Escherichia coli [8]): 4 µg/mL (≈ 16.2 µM)

CCC(=O)Nc1cccc(B(O)O)c1
inhibition zone (IZ) (Escherichia coli [1]): 25.2 mm
inhibition (Bacteria): 16%
viability at 24 h [5]: > 80%
viability at 24 h [7]: > 80%

O=C(Nc1cccc(B(O)O)c1)c1ccsc1
MIC (Escherichia coli [3]): 2 µg/mL (≈ 8.09 µM)
inhibition zone (IZ) (Escherichia coli [1]): 29 mm
inhibition (Bacteria): 28%
MIC (Escherichia coli [4]): > 64 µg/mL
viability at 24 h [5]: > 80%
Ki [2]: 870 nM
MIC (Escherichia coli [6]): 0.12 µg/mL (≈ 0.486 µM)
viability at 24 h [7]: > 80%
MIC (Escherichia coli [10]): 0.12 µg/mL (≈ 0.486 µM)
MIC (Escherichia coli [8]): 4 µg/mL (≈ 16.2 µM)

Nc1cc(F)c(F)c(B(O)O)c1
inhibition zone (IZ) (Escherichia coli [1]): 25.5 mm

OB(O)c1ccc(Cn2cc(-c3ccccn3)nn2)cc1
inhibition zone (IZ) (Escherichia coli [1]): 27.4 mm
inhibition (Bacteria): 47%
viability at 24 h [5]: > 80%
viability at 24 h [7]: > 80%

O=C(Nc1cccc(B(O)O)c1)c1cccs1
inhibition zone (IZ) (Escherichia coli [1]): 26 mm
inhibition (Bacteria): 2%
viability at 24 h [5]: > 80%
Ki [2]: 2900 nM
viability at 24 h [7]: > 80%

Cc1ccc(F)c(B(O)O)c1
inhibition zone (IZ) (Escherichia coli [1]): 29.6 mm

CCOC(=O)c1cn(Cc2cccc(B(O)O)c2)nn1
inhibition zone (IZ) (Escherichia coli [1]): 31.8 mm
inhibition (Bacteria): 7%
Ki [2]: 900 nM

O=S(=O)(NCB(O)O)c1ccc(-c2nnn[nH]2)cc1C(F)(F)F
Ki [11]: 0.05 nM

Nc1cc(B(O)O)cc([N+](=O)[O-])c1
inhibition zone (IZ) (Escherichia coli [1]): 26.9 mm

[N-]=[N+]=Nc1ccc(F)c(B(O)O)c1
MIC (Escherichia coli [3]): 0.5 µg/mL (≈ 2.76 µM)
inhibition zone (IZ) (Escherichia coli [1]): 25.3 mm
pKa at 100 µM (physchem): 6.87
inhibition (Bacteria): 37%
MIC (Escherichia coli [4]): > 64 µg/mL
Ki [2]: 570 nM
MIC (Escherichia coli [6]): 1 µg/mL (≈ 5.53 µM)
MIC (Escherichia coli [10]): 0.25 µg/mL (≈ 1.38 µM)
MIC (Escherichia coli [8]): 1 µg/mL (≈ 5.53 µM)
